# Measurements as given in paper PMC12461553 (RSC Advances, 2025).
# Assays:
# MCF-7 cells [1] = assay: SRB cytotoxicity assay, MCF-7; type: cell-based, human
# 4T1 cells [2] = assay: SRB cytotoxicity assay, 4T1; type: cell-based, murine
# In short: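 Single-dose screen: cells in DMEM/10% FBS at 37 °C, 5% CO2, seeded at 3000 per well, attached 24 h, then exposed to test compound at 25 μM final for 48 h. Fixed in cold 10% TCA, 1 h, 4 °C; stained 0.057% SRB, 30 min, dark, room temperature; rinsed with 1% acetic acid; dye solubilised in Tris base pH 10.5; absorbance 510 nm; percent cell death.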
# MDA-MB-231 cells [3] = assay: SRB cytotoxicity assay, MDA-MB-231; type: cell-based, human
# HEK-293 kidney cells = assay: SRB cytotoxicity assay, HEK-293 normal cells; type: cell-based; conditions: Homo sapiens, HEK293, read-out: IC50 value, HEK-293 kidney cells
# In short: (§1)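 Dose–response SRB assay: cells at 3000 per well were attached 24 h, then treated 48 h with test compound at 0.39–25 μM. They were TCA-fixed and stained with 0.057% SRB. Bound dye was dissolved in Tris base pH 10.5 and read at 510 nm. IC50 was fitted by non-linear regression.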
# BEAS-2B lung cells = assay: SRB cytotoxicity assay, BEAS-2B normal cells; type: cell-based; conditions: Homo sapiens, read-out: IC50 value, BEAS-2B lung cells
# In short: as §1
# MCF-7 cells [4] = assay: Cell cycle analysis; type: cell-based, human; conditions: MCF-7, 6 μM
# In short: (§2)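 Cells were seeded at 1 × 10^5 per well and attached 24 h, then exposed to test compound for 24 h. Doxorubicin (0.5 μM) and untreated controls were run alongside. Cells were harvested, washed with PBS and stained with PI/RNase solution for DNA content. Flow cytometry gave G1, S and G2/M fractions from fluorescence intensity using predefined gates.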
# 4T1 cells [5] = assay: Cell cycle analysis; type: cell-based, murine; conditions: 4T1, 6 μM
# In short: as §2
# MDA-MB-231 cells [6] = assay: Cell cycle analysis; type: cell-based, human; conditions: MDA-MB-231, 4 μM
# In short: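 Cells were treated with test compound at 0.5, 1, 2 and 4 μM beside untreated controls. They were stained with propidium iodide and analysed by flow cytometry to give the percentages of cells in G1, S and G2/M phases.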
# MCF-7 cells [7] = assay: Annexin V-FITC/PI apoptosis assay, MCF-7; type: cell-based, human
# In short: (§3)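 Cells were seeded at 1 × 10^5 per well and allowed to adhere 24 h, then treated 24 h with test compound (2, 4, 6 μM) alongside untreated controls. They were harvested, washed in PBS and stained with annexin V-FITC plus PI in binding buffer, 20 min, dark, room temperature. Flow cytometry gave percentages of viable, early apoptotic, late apoptotic and necrotic cells.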
# 4T1 cells [8] = assay: Annexin V-FITC/PI apoptosis assay, 4T1; type: cell-based, murine
# In short: as §3
# [9] = system: BCL-2 and Survivin expression in MDA-MB-231 cells; assay: Gene expression analysis by RT-qPCR; type: cell-based, human
# In short: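 Cells were treated 48 h with varying test compound concentrations, then total RNA was extracted and checked spectrophotometrically. 2 μg RNA was reverse-transcribed to cDNA. BCL2 and Survivin transcripts were measured by RT-qPCR and quantified by the 2−ΔΔCt method against β2-microglobulin as reference gene.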
# MDA-MB-231 cells [10] = assay: 3D spheroid; type: cell-based, human; conditions: 8 days
# In short: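 Single-cell suspensions in 1.5% methylcellulose/DMEM with 20% FBS were seeded at 1 × 10^5 cells per well over a 1% agarose–DMEM base for non-adherent growth. Cells were treated with test compound (0.5, 1, 2 μM) or doxorubicin and incubated 8 days. Spheres (≥20 cells) were imaged by fluorescence microscopy and counted per microscopic field.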
compound,measurement,setting,value
"Cc1ccc(C(=O)c2c(-c3ccccc3)n(Cc3ccccc3)c(=O)c3c2c2ccccc2n3C)cc1 [9c, 2-Benzyl-9-methyl-4-(4-methylbenzoyl)-3-phenyl-2,9-dihydro-1H-pyrido[3,4-b]indol-1-one]",cytotoxicity at 25 µM,"MCF-7 cells [1]; Homo sapiens, MCF7, 48 h, read-out: Average cell death (%) MCF-7",75.14 ± 0.02%
same,IC50,"MCF-7 cells [1]; Homo sapiens, MCF7, 48 h, read-out: IC50 value, MCF-7",4.34 ± 0.31 µM
same,Average cell death (%) MCF-7,"MCF-7 cells [1]; at 25 μM, 48 h, SRB assay",75.14 ±4.02%
same,cytotoxicity at 25 µM,"4T1 cells [2]; Mus musculus, 4T1, 48 h, read-out: Average cell death (%) 4T1",72.34 ± 0.04%
same,IC50,"4T1 cells [2]; Mus musculus, 4T1, 48 h, read-out: IC50 value, 4T1",3.71 ± 0.39 µM
same,Average cell death (%) 4T1,"4T1 cells [2]; at 25 μM, 48 h, SRB assay",72.34 ±4.04%
same,cytotoxicity at 25 µM,"MDA-MB-231 cells [3]; Homo sapiens, MDA-MB-231, 48 h, read-out: Average cell death (%) MDA-MB-231",94.7 ± 1.1%
same,IC50,"MDA-MB-231 cells [3]; Homo sapiens, MDA-MB-231, 48 h, read-out: IC50 value, MDA-MB-231",770 ± 30 nM
same,Selectivity for MDA-MB-231 breast cancer cells,MDA-MB-231 cells [3]; MDA-MB-231 over normal HEK-293 kidney and BEAS-2B lung cells,~10 fold
same,IC50,HEK-293 kidney cells,7.96 ± 0.04 µM
same,IC50,BEAS-2B lung cells,7.18 ± 0.32 µM
same,G1 phase population,MCF-7 cells [4],85.6%
same,G1 phase population,4T1 cells [5],50.1%
same,G2/M population,4T1 cells [5],41.1%
same,G1 phase population,MDA-MB-231 cells [6],46.9%
same,G2/M population,MDA-MB-231 cells [6],41.9%
same,Early apoptosis,"MCF-7 cells [7]; MCF-7, 2 μM",7.2%
same,Total apoptotic population (early + late),"MCF-7 cells [7]; MCF-7, 2 μM",11.3%
same,Early apoptosis,"MCF-7 cells [7]; MCF-7, 4 μM",8.05%
same,Total apoptotic population (early + late),"MCF-7 cells [7]; MCF-7, 4 μM",14.1%
same,Early apoptosis,"MCF-7 cells [7]; MCF-7, 6 μM",9.9%
same,Total apoptotic population (early + late),"MCF-7 cells [7]; MCF-7, 6 μM",16.5%
same,Early apoptosis,"4T1 cells [8]; 4T1, 2 μM",13.5%
same,Total apoptosis,"4T1 cells [8]; 4T1, 2 μM",16.5%
same,Early apoptosis,"4T1 cells [8]; 4T1, 4 μM",19.2%
same,Total apoptosis,"4T1 cells [8]; 4T1, 4 μM",23.5%
same,Early apoptosis,"4T1 cells [8]; 4T1, 6 μM",22%
same,Total apoptosis,"4T1 cells [8]; 4T1, 6 μM",27.2%
same,Expression of BCL-2,[9],significantly downregulated
same,Expression of Survivin,[9],significantly downregulated
same,Number of spheres,"MDA-MB-231 cells [10]; MDA-MB-231, 0.5, 1, and 2 μM",reduced the number of spheres in a dose-dependent manner
same,Sphere formation,"MDA-MB-231 cells [10]; MDA-MB-231, methylcellulose",completely abrogated sphere formation
